The test system of one data set is Trypanosoma evansi. Kind of data set: Trypanocidal activity against Trypanosoma evansi assessed as reduction in intracellular ATP production incubated for 72 hrs by CellTiter-Glo luminescent cell viability assay. It counts as functional, organism-based. In outline: (§1)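 Bloodstream trypanosomes in 96-well culture were exposed to compound in 5-fold serial dilutions from 25 µg/mL to 1.6 ng/mL for 72 h. Seeding and temperature: T. b. brucei, T. b. gambiense and T. b. rhodesiense at 5×10^3 cells/mL and 37 °C; T. evansi at 1×10^4 cells/mL and 37 °C; T. congolense at 2×10^5 cells/mL and 33 °C. Viability was read as intracellular ATP by CellTiter-Glo luminescence. Three replicates; IC50 calculated.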

Data set [1] can be described thus: Selectivity index, ratio of IC50 for cytotoxicity against bovine MDBK cells to IC50 for Trypanocidal activity against Trypanosoma evansi.
Data set [2] can be described thus: Selectivity ratio of IC50 for trypanocidal activity against Trypanosoma congolense to trypanocidal activity against Trypanosoma evansi. It counts as functional.
The test system of data set [3] is Trypanosoma brucei gambiense. In words: Trypanocidal activity against Trypanosoma brucei gambiense assessed as reduction in intracellular ATP production incubated for 72 hrs by CellTiter-Glo luminescent cell viability assay. It counts as functional, organism-based. In outline: as §1
In a further data set the test system is MDBK cells (Bos taurus). Kind of data set: Cytotoxicity against bovine MDBK cells assessed as reduction in cell viability incubated for 72 hrs by CCK8 assay.
A short description of data set [4]: Selectivity index, ratio of IC50 for cytotoxicity against bovine MDBK cells to IC50 for Trypanocidal activity against Trypanosoma brucei brucei. To be noted: cattle.
The next data set relates to Trypanosoma congolense. In words: Trypanocidal activity against Trypanosoma congolense assessed as reduction in intracellular ATP production incubated for 72 hrs by CellTiter-Glo luminescent cell viability assay. The class given is functional, organism-based. In outline:
as §1

In data set [5] the test system is Trypanosoma brucei brucei. Kind of data set: Trypanocidal activity against Trypanosoma brucei brucei assessed as reduction in intracellular ATP production incubated for 72 hrs by CellTiter-Glo luminescent cell viability assay. It counts as functional, organism-based. In outline:
as §1

Data set [6] is described as follows: Selectivity index, ratio of IC50 for cytotoxicity against bovine MDBK cells to IC50 for Trypanocidal activity against Trypanosoma congolense.
Data set [7] is described as follows: Selectivity index, ratio of IC50 for cytotoxicity against bovine MDBK cells to IC50 for Trypanocidal activity against Trypanosoma brucei rhodesiense.
Data set [8] is described as follows: Selectivity index, ratio of IC50 for cytotoxicity against bovine MDBK cells to IC50 for Trypanocidal activity against Trypanosoma brucei gambiense. To be noted: cattle.
Data set [9] deals with Trypanosoma brucei rhodesiense. In words: Trypanocidal activity against Trypanosoma brucei rhodesiense assessed as reduction in intracellular ATP production incubated for 72 hrs by CellTiter-Glo luminescent cell viability assay. It counts as functional, organism-based. In outline: as §1

The structures appear in SMILES notation.

For the compound `Oc1ccccc1-c1coc(-c2cccc(O)c2O)n1`, the IC50 was found to be 0.42 µM in the data set with Trypanosoma evansi; 1.6 µM in data set [3]; 9.7 µM with MDBK cells (Bos taurus); 0.85 µM in the data set with Trypanosoma congolense; 1.3 µM in data set [5]; 1.5 µM in [9]. In addition, the selectivity ratio in data set [1] came out at 23; in data set [4], 7.5; in data set [6], 11; in data set [7] it was 6.4; in data set [8], 6.1. Also, in data set [2], the Ratio IC50 is 2.
In the case of `COc1cccc(-c2ncc(-c3ccccc3)o2)c1OC`, the IC50 in the data set with Trypanosoma evansi turned out to be 59.3 µM; in data set [3] it was 84.7 µM; in the data set with MDBK cells (Bos taurus), 40.6 µM; with Trypanosoma congolense, 4 µM; in data set [5], 86.6 µM; in data set [9] it was 84.1 µM. Further, the selectivity ratio stood at 0.68 in [1]; 0.47 in [4]; 10 in [6]; 0.48 in data set [7]; 0.48 in [8].
With `COCOc1ccccc1-c1cnc(-c2cccc(OC)c2OC)o1`, the IC50 in the data set with Trypanosoma evansi was 25.8 µM; in data set [3], 19.6 µM; with MDBK cells (Bos taurus) it was 82.2 µM; in the data set on Trypanosoma congolense it was 3.9 µM; in data set [5], 21.5 µM; in [9], 26.2 µM. The selectivity ratio was 3.2 in [1]; 3.8 in [4]; 21 in data set [6]; 3.1 in data set [7]; 4.2 in data set [8].
Regarding `COc1ccccc1-c1coc(-c2cccc(OC)c2OC)n1`, the IC50 was 37.9 µM with Trypanosoma evansi; 38.7 µM in data set [3]; > 321 µM in the data set on MDBK cells (Bos taurus); 9.4 µM in the data set on Trypanosoma congolense; 38.1 µM in [5]; 31.6 µM in data set [9]. The selectivity ratio was > 8.5 in data set [1]; > 8.4 in data set [4]; > 34 in [6]; > 10 in data set [7]; > 8.3 in data set [8].
Take `COc1ccc(-c2ncc(-c3ccccc3OC)o2)c(OC)c1`: the half-maximal inhibitory concentration (IC50) in the data set on Trypanosoma evansi is 65.1 µM; in data set [3] it was 35.8 µM; in the data set with MDBK cells (Bos taurus) it was 59.5 µM; with Trypanosoma congolense, 15.3 µM; in data set [5], 75.3 µM; in [9], 59.2 µM. For the same compound, the selectivity ratio was found to be 0.91 in [1]; 0.79 in [4]; 3.9 in data set [6]; 1 in data set [7]; 1.7 in data set [8].
With `Oc1ccccc1-c1cnc(-c2cccc(O)c2O)s1`, the IC50 stood at 4 µM with Trypanosoma evansi; 8.2 µM in data set [3]; 20 µM with MDBK cells (Bos taurus); 2.3 µM in the data set on Trypanosoma congolense; 7.7 µM in data set [5]; 7.8 µM in [9]. Further, the selectivity ratio in data set [1] stood at 5; in data set [4], 2.6; in data set [6], 8.8; in data set [7] it was 2.6; in [8], 2.4.
Turning to `COc1cccc(-c2ncc(-c3ccc(OC)c(OC)c3OC)o2)c1OC`, the IC50 in the data set on Trypanosoma evansi was 59.8 µM; in data set [3] it was 63.4 µM; in the data set with MDBK cells (Bos taurus), 99.1 µM; in the data set with Trypanosoma congolense, 23.6 µM; in data set [5], 64.9 µM; in data set [9] it was 65 µM. For the same compound, the selectivity ratio in data set [1] stood at 1.7; in data set [4] it was 1.5; in data set [6] it was 4.2; in data set [7], 1.5; in [8], 1.6.
For `COc1cccc(-c2ncc(-c3ccc4ccccc4c3)o2)c1OC`, the IC50 is 71.2 µM in the data set on Trypanosoma evansi; 51.7 µM in data set [3]; 42.7 µM with MDBK cells (Bos taurus); 45.8 µM with Trypanosoma congolense; 71.5 µM in [5]; 71.7 µM in data set [9]. Moreover, the selectivity ratio worked out at 0.6 in data set [1]; 0.6 in data set [4]; 0.93 in data set [6]; 0.6 in [7]; 0.83 in [8].
`CC(=O)Oc1ccc(OC(C)=O)c(-c2ncc(-c3ccccc3OC(C)=O)o2)c1`: the IC50 in the data set with Trypanosoma evansi worked out at 34 µM; in data set [3], 55.3 µM; in the data set with MDBK cells (Bos taurus), 64.2 µM; with Trypanosoma congolense, 14.4 µM; in data set [5] it was 33.6 µM; in data set [9], 56 µM. Besides, the selectivity ratio was found to be 1.9 in data set [1]; 1.9 in [4]; 4.4 in data set [6]; 1.1 in data set [7]; 1.2 in data set [8].
Regarding `COc1ccccc1-c1cnc(-c2cccc(OC)c2OC)s1`, the IC50 was found to be 30.9 µM in the data set with Trypanosoma evansi; 31.4 µM in data set [3]; 114 µM with MDBK cells (Bos taurus); 5.7 µM with Trypanosoma congolense; 32 µM in data set [5]; 29.6 µM in data set [9]. Moreover, the selectivity ratio in data set [1] was determined as 3.7; in data set [4], 3.6; in [6], 20; in data set [7] it was 3.9; in data set [8], 3.6.
Take `Oc1ccccc1-c1nnc(-c2cccc(O)c2O)o1`: the IC50 is 0.81 µM with Trypanosoma evansi; 1.9 µM in data set [3]; 5.9 µM in the data set with MDBK cells (Bos taurus); 0.67 µM in the data set with Trypanosoma congolense; 1.9 µM in [5]; 1.9 µM in data set [9]. The selectivity ratio in data set [1] was found to be 7.2; in [4], 3.1; in [6], 8.8; in data set [7] it was 3.1; in data set [8], 3.1.
Regarding `COc1cccc(-c2cnc(-c3cccc(OC)c3)o2)c1`, the IC50 was 53.9 µM in the data set on Trypanosoma evansi; 66.9 µM in data set [3]; > 355 µM in the data set on MDBK cells (Bos taurus); 21.4 µM with Trypanosoma congolense; 62.2 µM in data set [5]; 66.5 µM in data set [9]. Also, the selectivity ratio was > 6.6 in data set [1]; > 5.7 in data set [4]; > 17 in data set [6]; > 5.3 in data set [7]; > 5.3 in data set [8].
In the case of `COc1ccccc1-c1cnc(-c2c(OC)cccc2OC)o1`, the IC50 with Trypanosoma evansi worked out at 21.7 µM; in data set [3], 24.6 µM; with MDBK cells (Bos taurus), 37.6 µM; with Trypanosoma congolense it was 5.3 µM; in data set [5] it was 19.7 µM; in [9] it was 18.4 µM. Also, the selectivity ratio worked out at 1.7 in data set [1]; 1.9 in data set [4]; 7.1 in data set [6]; 2 in data set [7]; 1.5 in [8].
Consider `CC(=O)Oc1ccccc1-c1cnc(-c2cccc(OC(C)=O)c2OC(C)=O)o1`, for which the IC50 is 5.6 µM in the data set on Trypanosoma evansi; 6.5 µM in data set [3]; 5.3 µM in the data set on MDBK cells (Bos taurus); 0.8 µM with Trypanosoma congolense; 4.6 µM in data set [5]; 2.5 µM in data set [9]. Besides, the selectivity ratio in data set [1] stood at 0.96; in [4] it was 1.2; in data set [6], 6.6; in data set [7], 2.1; in [8], 0.82.

The values above are taken from ChEMBL document CHEMBL4811303, “Synthesis and evaluation of trypanocidal activity of derivatives of naturally occurring 2,5-diphenyloxazoles” (Bioorg Med Chem, 2021).
